# Bioassay records deposited in PubChem by Johns Hopkins Ion Channel Center.
# An excerpt weighted towards active compounds, which were near 3.7% of everything screened.
# Kir21 inh: inhibitors of mouse Kir2.1 inward-rectifier potassium channel. Inward rectifier potassium channel 2 (Mus musculus), P35561. HEK293-Kir2.1, FluxOR thallium flux fluorescence; hits give low values. B-score at 10 µM. 0.85% of 310,000 active;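 active = fluorescence ratio B-score at or below minus 3 SD of library scores, with starting-brightness B-score within 2 SD, cut at about -4.2 in these data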;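 also: channel flux triggered by added potassium and thallium sulfate stimulus; B-score of peak minus minimum fluorescence over baseline after thallium stimulus; more negative B-score means stronger Kir2.1 block with less thallium influx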
# Target sequence (P35561 whole entry, looked up): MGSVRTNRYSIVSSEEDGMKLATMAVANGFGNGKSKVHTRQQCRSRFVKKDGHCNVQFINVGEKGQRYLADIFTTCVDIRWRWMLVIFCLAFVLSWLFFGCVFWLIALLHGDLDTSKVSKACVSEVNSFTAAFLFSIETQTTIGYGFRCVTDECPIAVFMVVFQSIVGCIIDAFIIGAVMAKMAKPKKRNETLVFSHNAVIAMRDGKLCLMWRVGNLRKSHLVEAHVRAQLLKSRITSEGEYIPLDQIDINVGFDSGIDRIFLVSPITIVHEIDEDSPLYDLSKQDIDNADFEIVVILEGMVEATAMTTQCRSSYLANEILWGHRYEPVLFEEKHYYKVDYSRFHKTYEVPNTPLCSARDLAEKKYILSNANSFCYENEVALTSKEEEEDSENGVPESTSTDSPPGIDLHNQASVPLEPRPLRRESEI
# KCNK9 inh: KCNK9 potassium channel inhibitors, primary screen, HEK293 cells, thallium flux | Potassium channel subfamily K member 9 (Homo sapiens), Q9NPC2 | AID 488922, 2010 | 1.2% of 310,000 active | FluxOR thallium flux fluorescence; hits give low values | B-score at 10 µM;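 active = ratio B-score over 3 SD below the library mean, with starting fluorescence within 5 SD of its mean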;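 also: negative B-score means less thallium flux so channel inhibition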
# KCNQ1 inh: inhibitors of human KCNQ1 channel, primary screen, cell-based, thallium flux, high-throughput; CHO-K1 KCNQ1, FluxOR thallium flux fluorescence; hits give high values; 1.3% of 310,000 active; Potassium voltage-gated channel subfamily KQT member 1 (Homo sapiens), P51787; AID 2642, 2010; B-score at 10 µM;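 active = compounds whose thallium flux B-score, printed positive for inhibition, exceeds three library SD while starting fluorescence stays within three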;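 also: channel opened by potassium depolarization with thallium stimulus after 20 min compound exposure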
# KCNK3 block: human KCNK3 channel inhibitors, primary screen, CHO cells, FluxOR thallium flux, B-score; Potassium channel subfamily K member 3 (Homo sapiens), O14649; 0.84% of 340,000 active; FluxOR fluorescence; hits give low values; AID 602410, 2012; B-score at 10 µM;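 active = B-score under library mean minus 4 SD, starting fluorescence ratio at most library mean plus 5 SD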;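 also: more negative B-score means stronger inhibition of thallium flux through KCNK3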
# KCNQ1 act: potentiators or activators of KCNQ1 channel, primary screen, cell-based, thallium flux, high-throughput; Potassium voltage-gated channel subfamily KQT member 1 (Homo sapiens), P51787; CHO-K1 KCNQ1, thallium flux FluxOR fluorescence; hits give high values; B-score at 10 µM; 0.35% of 310,000 active;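 active = fluorescence ratio B-score, a plate-corrected score, at least three library SD, with initial intensity B-score within 5 SD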
#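 System: CHO-K1 cells stably expressing KCNQ1 / Medium: assay buffer for compound exposure, DMSO matched across wells / Reagent: thallium- and potassium-containing depolarizing buffer / Compound: one concentration, matched DMSO / Incubation: 20 min compound pretreatment at room temperature / Measured by: kinetic FluxOR fluorescence, 10 s baseline plus 110 s post-stimulus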
# hERG rescue: hERG rescue from dofetilide block, primary screen, cell-based, CHO-hERG, FluxOR thallium flux, dofetilide IC70 | dofetilide IC70 present | activation (rescue from dofetilide block), less the hit threshold, % at 10 µM | 0.51% of 310,000 active;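 active = activation above the mean of controls blocked by dofetilide plus 5 SD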;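 also: thallium influx through hERG after potassium depolarization seen as dye fluorescence rise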
# KCNK9 inh conf: KCNK9 potassium channel inhibitors, confirmation, HEK293 cells, thallium flux, duplicate; 43% of 4,900 active; inhibition, % at 10 µM; shares compounds with KCNK9 inh; FluxOR thallium flux fluorescence;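 active = thallium signal inhibited by more than 5 SD of the compound-free buffer control wells, on both duplicate plates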
# Kir21 sel: mouse Kir2.1 channel inhibition, confirmation, selectivity assay for KCNK9 modulator project, cell-based, HEK293, thallium flux; shares compounds with KCNK9 inh; Kir2.1 cells, FluxOR thallium flux fluorescence; inhibition, % at 10 µM; 4% of 4,900 active;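 active = thallium signal drop more than 5 SD beyond the mean of the no-compound control wells, seen in both duplicate plates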;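 also: signal is fluorescence rise after thallium addition divided by baseline fluorescence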
# HEK293 Tl ctr: thallium flux in non-induced HEK293 cells, confirmation, counter-screen for KCNK9 inhibitor project, cell-based, second counter screen, non-induced KCNK9-HEK293. shares compounds with KCNK9 inh. FluxOR thallium flux. inhibition, % at 10 µM. 40% of 4,900 active;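 active = thallium signal drop beyond 5 SD of the untreated control mean, on both duplicate plates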
# Hits are given with their value; n = inactive; x = no result shown.
SMILES,Kir21 inh,KCNK9 inh,KCNQ1 inh,KCNK3 block,KCNQ1 act,hERG rescue,KCNK9 inh conf,Kir21 sel,HEK293 Tl ctr
FC(F)(F)c1cccc(NC(=S)NNC(=S)Nc2cccc(C(F)(F)F)c2)c1,n,n,n,x,n,n,x,x,x
CCOC(=O)c1c(NC(=O)c2nn(CC)cc2Br)c(C#N)nn1-c1ccccc1,n,-9.35,n,n,n,n,30.5%,n,33.0%
O=C(CSc1nc2c(oc3ccccc32)c(=O)n1CC1CCCO1)NCc1ccccc1 (stereo not drawn),n,n,n,n,n,n,x,x,x
CC(=O)OCCn1c(C)[n+](CCOC(C)=O)c2cc(Cl)c(Cl)cc21,n,n,n,n,n,n,x,x,x
CC(C)(C)NC(=S)NC(=O)C12CCC3CC(CC(C3)C1)C2,n,n,n,n,n,n,n,n,n
Oc1ccc(/C=N/n2c(COc3ccccc3)n[nH]c2=S)c(O)c1,n,-8.3,n,n,n,n,48%,n,35%
Cc1ccc(-n2cc(CN3CCC(CO)(Cc4cccc(C(F)(F)F)c4)CC3)cn2)cc1,n,n,n,n,n,n,x,x,x
COC(=O)c1ccc(CN(c2ccccn2)S(=O)(=O)c2ccccc2)cc1,n,n,n,n,n,n,x,x,x
c1ccc2c(c1)ncn2CCCOc1ccc2c(c1)CCC2,n,n,n,n,n,n,n,n,n
O=C(CSc1nnc(NC(=O)c2ccc3c(c2)OCO3)s1)NCc1ccco1,n,n,n,n,n,n,x,x,x
Cc1ccc2nc(NC(=S)NC(=O)c3ccco3)sc2c1,n,n,n,n,57,35.5,n,n,n
CCc1ccc(OCCOCC(O)CN(CCO)CCO)cc1 (stereo not drawn),n,n,n,n,n,n,x,x,x
COc1cccc(CNC(=O)c2ccc(OCC(=O)N3CCOCC3)c(OC)c2)c1,n,n,n,n,n,n,x,x,x
CC(C)C[C@H](NC(=O)c1nc[nH]c1C(=O)NCC(=O)OC(C)(C)C)C(=O)OCc1ccccc1,n,n,n,n,n,n,x,x,x
Cc1ccc([C@@H]2[C@@H]3C(=O)N(C)C(=O)[C@@H]3[C@]3(Cc4ccccc4)C(=O)N(Cc4ccccn4)CC(=O)N23)o1,n,n,n,n,n,n,x,x,x
COn1c2c(c3c4no[n+]([O-])c4ccc31)CCCC2,n,n,n,n,n,n,x,x,x
Cc1onc(-c2ccc(Cl)cc2)c1-c1ccnn1S(=O)(=O)c1cccc(C(F)(F)F)c1,n,-11,n,n,n,n,55%,n,47%
CCn1cc(C2=NC(CC(C)C)CO2)c2ccccc21 (stereo not drawn),n,n,n,n,n,n,n,n,n
COc1ccc(NC(=O)CC2CCCC2)cc1S(=O)(=O)N1CCCCC1,n,n,n,n,n,n,x,x,x
Cc1ccc(NC(=O)CN(C)Cc2cccs2)cc1Cl,n,-16,n,n,n,n,68%,n,32%
CSc1cnn(Cc2ccccc2)c(=O)c1SCc1ccccc1,-4.56,n,n,n,n,n,n,40.0%,44.0%
